The results in this text go back to ChEMBL document CHEMBL1156534, “Hemopressin is an inverse agonist of CB1 cannabinoid receptors” (Proc Natl Acad Sci U S A, 2007).

What all share (format): functional, cell-based
In experiment [1] the target is T1, Alpha-2A adrenergic receptor (Homo sapiens) (UniProt P08913).
T1 sequence (whole entry): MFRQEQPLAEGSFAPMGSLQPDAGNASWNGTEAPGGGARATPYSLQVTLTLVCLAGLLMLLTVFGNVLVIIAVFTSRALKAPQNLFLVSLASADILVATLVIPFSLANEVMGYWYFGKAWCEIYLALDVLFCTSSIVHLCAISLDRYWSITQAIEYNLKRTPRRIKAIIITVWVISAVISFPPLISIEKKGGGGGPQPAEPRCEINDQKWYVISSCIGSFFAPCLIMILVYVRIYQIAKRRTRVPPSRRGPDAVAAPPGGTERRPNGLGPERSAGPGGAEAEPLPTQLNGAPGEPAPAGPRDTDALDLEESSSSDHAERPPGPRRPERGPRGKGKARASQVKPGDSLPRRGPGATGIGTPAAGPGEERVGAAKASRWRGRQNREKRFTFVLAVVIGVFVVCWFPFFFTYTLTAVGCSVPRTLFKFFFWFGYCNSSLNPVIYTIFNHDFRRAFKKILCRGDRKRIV
Kind of experiment: Antagonist activity at alpha2A adrenergic receptor expressed in HEK293 cells assessed as blockade of secreted alkaline phosphatase activity at 1 uM after 6 hrs relative to control. An outline of the steps: (§1)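 HEK-293 cells transiently co-transfected with pCRE-SeAP and a Flag-tagged receptor, 30,000 cells/well on poly-L-lysine. They were serum-starved 16–18 h, then exposed 6 h in serum-free medium to 10 μM forskolin (omitted for β2) plus the receptor agonist (100 nM), with or without peptide (1 μM). Heat-treated supernatant SeAP was read by CSPD chemiluminescence. Mean ± SEM, n = 6.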

Experiment [2] concerns the target Mu-type opioid receptor (Homo sapiens) (UniProt P35372). Kind of experiment: Antagonist activity at mu opioid receptor expressed in HEK293 cells assessed as blockade of secreted alkaline phosphatase activity at 1 uM after 6 hrs relative to control. In outline: as §1
Experiment [3] has as its target Delta-type opioid receptor (Homo sapiens) (UniProt P41143). Kind of experiment: Antagonist activity at delta opioid receptor expressed in HEK293 cells assessed as blockade of secreted alkaline phosphatase activity at 1 uM after 6 hrs relative to control. An outline of the steps:
as §1

The target of experiment [4] is Beta-2 adrenergic receptor (Homo sapiens) (UniProt P07550). Put plainly: Antagonist activity at beta2 adrenergic receptor expressed in HEK293 cells assessed as blockade of secreted alkaline phosphatase activity at 1 uM after 6 hrs relative to control. An outline of the steps: as §1
Experiment [5] addresses Cannabinoid receptor 1 (Homo sapiens) (UniProt P21554). Put plainly: Antagonist activity at CB1 receptor expressed in HEK293 cells assessed as blockade of secreted alkaline phosphatase activity at 1 uM after 6 hrs relative to control. An outline of the steps: (§2)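 HEK-293 cells transfected with 5 μg pCRE-SeAP plus 1 μg Flag-tagged CB₁ or CB₂ receptor, 30,000 cells/well, serum-starved 16–18 h. Stimulated 6 h in serum-free medium with 10 μM forskolin and 100 nM agonist, without or with 1 μM test peptide. Supernatant diluted in pH 7.2 buffer, heated 65°C 20 min, then CSPD chemiluminescence read. Mean ± SEM, n = 6.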

In experiment [6] the target is Cannabinoid receptor 2 (Homo sapiens) (UniProt P34972). Put plainly: Antagonist activity at CB2 receptor expressed in HEK293 cells assessed as blockade of secreted alkaline phosphatase activity at 1 uM after 6 hrs relative to control. An outline of the steps: as §2
Cannabinoid receptor 2 (Homo sapiens), sequence (P34972 whole entry): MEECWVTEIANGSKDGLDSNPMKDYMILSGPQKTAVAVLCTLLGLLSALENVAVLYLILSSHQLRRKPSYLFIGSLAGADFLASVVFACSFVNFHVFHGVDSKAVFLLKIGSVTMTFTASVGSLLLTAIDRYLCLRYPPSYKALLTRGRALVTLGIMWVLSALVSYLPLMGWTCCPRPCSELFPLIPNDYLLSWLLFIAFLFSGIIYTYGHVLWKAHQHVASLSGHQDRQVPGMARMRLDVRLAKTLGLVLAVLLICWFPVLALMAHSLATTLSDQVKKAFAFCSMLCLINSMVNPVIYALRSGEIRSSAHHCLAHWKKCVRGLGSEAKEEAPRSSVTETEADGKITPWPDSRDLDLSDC

Beta-2 adrenergic receptor (Homo sapiens), sequence (P07550 whole entry, looked up): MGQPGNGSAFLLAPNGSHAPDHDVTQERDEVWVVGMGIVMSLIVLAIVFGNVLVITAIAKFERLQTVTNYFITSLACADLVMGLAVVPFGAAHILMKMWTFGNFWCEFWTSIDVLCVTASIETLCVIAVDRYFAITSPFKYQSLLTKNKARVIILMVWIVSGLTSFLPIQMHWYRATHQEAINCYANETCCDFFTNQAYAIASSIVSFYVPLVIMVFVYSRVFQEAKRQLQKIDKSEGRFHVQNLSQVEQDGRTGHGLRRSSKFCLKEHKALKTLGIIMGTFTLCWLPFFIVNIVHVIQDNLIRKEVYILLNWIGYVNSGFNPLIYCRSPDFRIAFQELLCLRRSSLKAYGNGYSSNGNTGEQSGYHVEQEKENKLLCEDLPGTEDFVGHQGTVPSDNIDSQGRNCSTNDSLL
Mu-type opioid receptor (Homo sapiens), sequence (P35372 whole entry): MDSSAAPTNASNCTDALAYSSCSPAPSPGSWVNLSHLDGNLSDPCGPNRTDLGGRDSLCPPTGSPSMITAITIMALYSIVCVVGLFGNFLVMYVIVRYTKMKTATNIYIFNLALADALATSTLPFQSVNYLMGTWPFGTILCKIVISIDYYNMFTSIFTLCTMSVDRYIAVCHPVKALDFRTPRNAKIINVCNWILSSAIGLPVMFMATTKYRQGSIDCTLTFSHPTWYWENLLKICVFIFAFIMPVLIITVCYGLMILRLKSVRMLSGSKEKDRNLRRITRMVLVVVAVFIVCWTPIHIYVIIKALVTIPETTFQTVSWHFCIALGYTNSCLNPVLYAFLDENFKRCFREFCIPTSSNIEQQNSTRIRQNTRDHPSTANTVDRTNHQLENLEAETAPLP
Delta-type opioid receptor (Homo sapiens), sequence (P41143 whole entry): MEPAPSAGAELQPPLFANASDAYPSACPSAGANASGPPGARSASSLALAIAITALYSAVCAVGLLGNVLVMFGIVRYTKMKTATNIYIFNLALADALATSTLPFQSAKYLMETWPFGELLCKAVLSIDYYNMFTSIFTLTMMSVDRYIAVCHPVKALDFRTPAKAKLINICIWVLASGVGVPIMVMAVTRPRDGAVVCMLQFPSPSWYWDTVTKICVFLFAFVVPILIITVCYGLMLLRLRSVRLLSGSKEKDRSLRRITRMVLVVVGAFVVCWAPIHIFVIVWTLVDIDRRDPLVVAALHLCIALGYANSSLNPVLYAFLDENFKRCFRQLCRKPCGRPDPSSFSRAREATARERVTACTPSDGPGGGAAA
Cannabinoid receptor 1 (Homo sapiens), sequence (P21554 whole entry): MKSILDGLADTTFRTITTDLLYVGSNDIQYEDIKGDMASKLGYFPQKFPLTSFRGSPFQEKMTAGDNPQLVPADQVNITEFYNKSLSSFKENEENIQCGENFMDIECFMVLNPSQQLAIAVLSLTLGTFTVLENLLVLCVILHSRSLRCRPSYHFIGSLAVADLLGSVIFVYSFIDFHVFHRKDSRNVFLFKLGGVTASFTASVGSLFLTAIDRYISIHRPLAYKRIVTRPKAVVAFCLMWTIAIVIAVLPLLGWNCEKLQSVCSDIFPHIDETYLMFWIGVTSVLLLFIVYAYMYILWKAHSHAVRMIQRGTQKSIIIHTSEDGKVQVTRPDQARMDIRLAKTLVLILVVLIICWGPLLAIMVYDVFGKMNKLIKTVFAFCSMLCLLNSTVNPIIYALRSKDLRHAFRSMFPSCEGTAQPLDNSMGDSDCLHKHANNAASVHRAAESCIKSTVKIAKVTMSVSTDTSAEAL

On to `CC(C)NCC(O)c1ccc(O)c(O)c1` (stereo unspecified), for which the Activity in experiment [1] is 1.26.

Consider `Clc1cccc(Cl)c1NC1=NCCN1`, for which the Activity in experiment [2] worked out at 0.59.

Regarding `CC[C@H](C)[C@H](NC(=O)[C@H](Cc1ccc(O)cc1)NC(=O)[C@@H](NC(=O)[C@H](CCCNC(=N)N)NC(=O)[C@@H](N)CC(=O)O)C(C)C)C(=O)N[C@@H](Cc1cnc[nH]1)C(=O)N1CCC[C@H]1C(=O)N[C@@H](Cc1ccccc1)C(=O)O`, the results for the Activity in experiment [3] and in experiment [4] were 1.03 and 0.76, respectively.

In the case of `C[C@@H](NC(=O)[C@@H](N)Cc1ccc(O)cc1)C(=O)NCC(=O)N(C)[C@@H](Cc1ccccc1)C(=O)NCCO`, in experiment [5], the Activity was 0.68.

`CC(C)[C@H](NC(=O)[C@H](CCC(=O)O)NC(=O)[C@H](Cc1ccccc1)NC(=O)[C@H](C)NC(=O)[C@@H](N)Cc1ccc(O)cc1)C(=O)N[C@H](C(=O)NCC(=O)O)C(C)C`: the Activity in experiment [6] was 0.64.
